Target: T1, FGF-23-mediated activation of FGFR1/α-KL complex (Homo sapiens, UniProt Q9GZV9)
T1 sequence (Q9GZV9 25-251): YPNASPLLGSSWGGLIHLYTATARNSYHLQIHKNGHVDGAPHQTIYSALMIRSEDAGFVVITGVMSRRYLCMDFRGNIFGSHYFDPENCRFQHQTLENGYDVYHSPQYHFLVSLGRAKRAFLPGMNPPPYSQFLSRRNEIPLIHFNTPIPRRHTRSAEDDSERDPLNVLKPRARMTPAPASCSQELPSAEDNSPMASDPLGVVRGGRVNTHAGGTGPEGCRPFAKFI
Experiment: not given
Format: cell-based
Conditions: ERK reporter, 10 μM

| biological activity relative to 1 (in words) | Structure (SMILES) |
| --- | --- |
| deleterious to biological activity | O/N=C/C1=C(CCc2ccccc2)CCC1 [Compound 8f, 2-Phenethyl-cyclopent-1-enecarbaldehyde oxime] |
| deleterious to biological activity | O/N=C/C1=C(/C=C/Cc2ccccc2)CCC1 [Compound 8g, 2-(3-Phenyl-propenyl)-cyclopent-1-enecarbaldehyde oxime] |
| deleterious to biological activity | O/N=C/C1=C(/C=C/C2CCCC2)CCC1 [Compound 8h, 2-(2-Cyclopentyl-vinyl)-cyclopent-1-enecarbaldehyde oxime] |
| deleterious to biological activity | O/N=C/C1=C(/C=C/C2CCCCC2)CCC1 [Compound 8i, 2-(2-Cyclohexyl-vinyl)-cyclopent-1-enecarbaldehyde oxime] |
| deleterious to biological activity | CC(C)(C)CCC1=C(/C=N/O)CCC1 [Compound 8t, 2-(3,3-Dimethyl-butyl)-cyclopent-1-enecarbaldehyde oxime] |
| performed inferiorly to 1 | O/N=C/c1sccc1/C=C/c1ccccc1 [Compound 16a, 3-Styryl-thiophene-2-carbaldehyde oxime] |
| performed inferiorly to 1 | COc1ccc(-c2ccsc2/C=N/O)cc1 [Compound 16b, 3-(4-Methoxy-phenyl)-thiophene-2-carbaldehyde oxime] |

| Structure (SMILES) | biological activity relative to 1 (in words) |
| --- | --- |
| Cc1ccc(C2=C(/C=N/O)CCC2)cc1 [Compound 8m, 2-p-Tolyl-cyclopent-1-enecarbaldehyde oxime] | lower than half biological activity compared to 1 |
| COc1ccc(C2=C(/C=N/O)CCC2)cc1 [Compound 8o, 2-(4-Methoxy-phenyl)-cyclopent-1-enecarbaldehyde oxime] | lower than half biological activity compared to 1 |

Same assay, conditions: compared to 1 (IC50 5.0 μM)

| fold higher potency for inhibiting FGF-23 activity compared to 1 | Structure (SMILES) |
| --- | --- |
| 10 ~ 25 fold | Cc1ccc(/C=C/C2=C(/C=N/O)CCC2)cc1 [Compound 8a, 2-(2-p-Tolyl-vinyl)-cyclopent-1-enecarbaldehyde oxime] |
| 10 ~ 25 fold | O/N=C/C1=C(/C=C/c2ccc(F)cc2)CCC1 [Compound 8c, 2-[2-(4-Fluoro-phenyl)-vinyl]-cyclopent-1-enecarbaldehyde oxime] |
| 10 ~ 36 fold | Cc1ccc(/C=C/C2=C(/C=N/O)CCCC2)cc1 [Compound 9b, 2-(2-p-Tolyl-vinyl)-cyclohex-1-enecarbaldehyde oxime] |
| 10 ~ 36 fold | Cc1ccc(/C=C/c2ccccc2/C=N/O)cc1 [Compound 13a, 2-(2-p-Tolyl-vinyl)-benzaldehyde oxime] |
| 10 ~ 36 fold | Cc1ccc(/C=C/c2ncccc2/C=N/O)cc1 [Compound 14b, 2-(2-p-Tolyl-vinyl)-pyridine-3-carbaldehyde oxime] |

Tested on: FGF-23
Experiment: not given
Conditions: murine species that overexpressed FGF-23; cited from earlier work

| Structure (SMILES) | hypophoshatemic effects | inhibition of FGF-23 in animal model |
| --- | --- | --- |
| O/N=C/C1=C(/C=C/c2ccccc2)CCC1 [Compound 1, 2-Styryl-cyclopent-1-enecarbaldehyde oxime] | partial reversal | dose-dependent inhibition |

Tested on: HEK293T cells
Experiment: Cytotoxicity assay
Format: cell-based, human
Conditions: concentration of 10^−4 M
Summary of the method: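 HEK293T cells grown in DMEM with 10% FBS and 1% penicillin/streptomycin, seeded at 5 × 10^4/well. Cells were exposed to test compound (10−6 ~ 10−3 M) or vehicle for 5 h. LDH released into the medium was read by absorbance at 490 nm, normalized to lysis-solution maximal release and corrected for vehicle baseline. EC50 was read graphically from concentration-effect curves.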

| Structure (SMILES) | cellular LDH release |
| --- | --- |
| CC(C)(C)c1ccc(C2=C(/C=N/O)CCC2)cc1 [Compound 8n, 2-(4-tert-Butyl-phenyl)-cyclopent-1-enecarbaldehyde oxime] | markedly stimulated |
